Bioassay records (PubChem)
Rows were chosen to be rich in hits. Some 2.9% of all compounds tested hit in one or more screens of this group.
Cdc25B inh: inhibitors of Cdc25B phosphatase catalytic domain, primary screen, biochemical, OMFP fluorescence | 65,000 tested, 0.1% active | recombinant Cdc25B, OMFP fluorescence Ex485/Em525 | inhibition, %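 (compounds tested at 10 µM final in the well)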; in the data active means inhibition above about 50%
Target sequence (P30305 whole entry, looked up, the tested form may be a part): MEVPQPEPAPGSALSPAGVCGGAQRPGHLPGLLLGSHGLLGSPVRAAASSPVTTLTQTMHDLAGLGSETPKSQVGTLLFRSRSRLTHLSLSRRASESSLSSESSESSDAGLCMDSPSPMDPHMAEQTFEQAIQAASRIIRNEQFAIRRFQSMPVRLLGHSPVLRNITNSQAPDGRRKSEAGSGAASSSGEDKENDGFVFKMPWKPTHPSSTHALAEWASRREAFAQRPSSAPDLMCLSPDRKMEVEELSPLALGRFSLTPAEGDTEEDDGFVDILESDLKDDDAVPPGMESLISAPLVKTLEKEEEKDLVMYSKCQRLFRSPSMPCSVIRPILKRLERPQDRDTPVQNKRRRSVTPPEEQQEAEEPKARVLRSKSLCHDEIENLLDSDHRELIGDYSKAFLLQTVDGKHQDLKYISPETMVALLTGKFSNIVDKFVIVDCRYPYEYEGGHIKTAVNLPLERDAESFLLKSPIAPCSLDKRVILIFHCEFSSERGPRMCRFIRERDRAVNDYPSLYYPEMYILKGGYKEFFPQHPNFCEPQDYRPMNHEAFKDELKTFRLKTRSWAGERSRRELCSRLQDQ
DUSP1 inh: MKP-1 phosphatase inhibitors, primary screen, biochemical, in vitro; inhibition, %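 (compounds tested at a single concentration somewhere between 10 and 100 µM)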; recombinant MKP-1, OMFP hydrolysis fluorescence; Dual specificity protein phosphatase 1 (Homo sapiens), P28562; 65,000 tested, 0.15% active;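 active means inhibition above about 50%, limit read from the data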;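 further: 0% = DMSO max control wells and 100% = wells with enzyme stopped by NaOH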
Hsp90 inh: tumor Hsp90 inhibitors, primary screen, cell lysate, fluorescence polarization, NCI-N417 lysate. 64,000 tested, 0.35% active. Cy3B-geldanamycin FP displacement. Heat shock protein HSP 90-alpha (Homo sapiens), P07900. inhibition, % at 30 µM. AID 429, 2006;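 active means inhibition above 50%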;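 further: 0% = tracer plus lysate wells and 100% = tracer alone without lysate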
Ec RNAP inh: E. coli RNAP inhibitors, biochemical; E. coli RNA polymerase, fluorescence transcription assay; inhibition, %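 (tested at 10 µM)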; 62,000 tested, 0.2% active; AID 559, 2006; in the data active means inhibition above about 20%;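 further: 0% = enzyme without compound and 100% = no enzyme blank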
BAP1 inh: inhibitors of BAP1 deubiquitinase, primary screen, biochemical, Ub-AMC fluorescence, kinetic | Ubiquitin carboxyl-terminal hydrolase BAP1 (Homo sapiens), Q92560 | recombinant BAP1, Ub-AMC hydrolysis fluorescence kinetic; stronger effect = lower value | calls only at 20 µM | 72,000 tested, 0.48% active | AID 436, 2006;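 active means activity remaining at or below 50% of control, provided the compound also passes the data quality filters; inactive means the rest, including low values that fail the filters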;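 further: 100% = DMSO wells rate and 0% = substrate alone blank rate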
tolC growth inh: growth inhibitors of E. coli tolC mutant, primary screen, strain BW25113 ΔtolC::kan, 384-well. OD615. growth inhibition, % at 10 µM (by protocol). 65,000 tested, 2.2% active. AID 573, 2007;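 active means growth inhibition at or above a cutoff equal to the mean over every tested compound plus 3 SD, cut at about 60% in these data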;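 further: growth measured after 20 h incubation at 37 °C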
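signal = optical density read at 615 nm | test system = E. coli ΔtolC::kan strain BW25113 | timing = 20 h compound exposure of bacteria at 37 °C | buffer or medium = LB medium plus 50 µg/mL kanamycin | compound dosing = 10 µM final, single dose | evaluation = % inhibition of E. coli growth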
Redox cycler: redox cycling hydrogen peroxide production, dose response, artefact control, biochemical, probe assessment; shares compounds with DUSP1 inh; Redox cycling H2O2 generation, DTT, phenol red/HRP; EC50, µM; 60 tested, under 10 active; AID 672, 2007; call rule not given here
BAP1 inh confirm: BAP1 deubiquitinase inhibitors, hit retest, confirmation, orthogonal assay, biochemical, Ub-ethyl ester substrate, HPLC readout; 310 tested, 8% active; % of control activity, % at 20 µM; purified BAP1, Ub-ethyl ester hydrolysis; stronger effect = lower value; shares compounds with BAP1 inh;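 active means percent of control activity at or below 60%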
Starred values were filed as active, the others as inactive; i = inactive; ? = inconclusive; . = no result given; + = active, no number.

SMILES	Cdc25B inh	DUSP1 inh	Hsp90 inh	Ec RNAP inh	BAP1 inh	tolC growth inh	Redox cycler	others
CCOc1cc2[nH]c(=S)n(CCCCC(=O)NCc3ccco3)c(=O)c2cc1OCC	-9.4	24.8	-1.8	14.8	+	-8.3	.	BAP1 inh confirm=89.5
CCOc1ccc(-c2cc3nc(C4CCN(C(=O)OC(C)(C)C)CC4)c(C(=O)O)cn3n2)cc1	-2.9	64.5*	-0.7	5.5	.	7.3	>50
CC1=C(/C=C/C(C)=C/C=C/C(C)=C/C(=O)O)C(C)(C)CCC1	-16.1	56.2*	-2.1	13.9	.	5.1	>50
N#Cc1c(/N=C/c2ccco2)oc(-c2ccccc2)c1-c1ccccc1	-4.1	-9.7	-4.6	3.2	+	77.1*	.	BAP1 inh confirm=?
CCCn1c2c(c(O)c(C(=O)Nc3ccccc3)c1=O)CCCC2	-3.6	-16.5	0.5	4.3	+	14.3	.	BAP1 inh confirm=81.2
COc1cc(/C=C(/C#N)c2ccc(F)cc2)ccc1OCc1ccc(C(=O)O)o1	-3.1	62.3*	-4.5	-5.9	i	100.0*	>50
CCCCn1c(SCC(=O)c2ccc(OC)cc2OC)nc2cc(S(N)(=O)=O)ccc21	27.7	53.8*	-0.7	1.5	.	5.6	>50
CCCCCn1c(SCCc2ccccc2)nc2c1c(=O)[nH]c(=O)n2C	-5.5	-20.2	3.4	-0.6	i	9.2	.
Cc1nc2c(C(=O)NCCC3=CCCCC3)c[nH]n2c(=O)c1Cl	-1.0	53.7*	1.9	6.7	i	79.1*	>50
CC(C)Cn1c(N)c(C(=O)COC(=O)c2cc(-c3ccco3)nc3ccccc23)c(=O)n(C)c1=O	41.2	50.6*	-8.9	8.3	i	12.1	>50
COCCNC(=O)c1nn2c(C(F)(F)F)c3c(nc2c1Cl)-c1ccccc1CC3	.	.	.	.	i	.	.
N#CCn1nnc(-c2ccc3c(c2)OCO3)n1	-1.1	9.6	-3.1	0.9	i	-4.1	.
O=C(NC1CCCCC1)c1ccc(Cn2cc(Br)cn2)o1	-6.2	20.7	-9.6	2.4	i	-3.0	.
C=C(C)Cn1c(SC)nc2sc3c(c2c1=O)CCC(C(C)(C)C)C3 (stereo not drawn)	.	.	.	.	i	.	.
CCNC(=O)N1c2ccccc2C(C)(c2ccccc2)CC1(C)C (stereo not drawn)	.	.	.	.	i	.	.
CC1=CC(C)(C)Nc2cc(C)c(C)cc21	4.4	4.6	6.8	10.1	+	-6.0	.	BAP1 inh confirm=49.0*
CCCCCCN1C(=O)C(O)=C(C(C)=O)C1c1ccccc1Cl (stereo not drawn)	.	.	.	.	i	.	.
COc1ccccc1N1CCN(CCCNC(=O)Nc2ccccc2C)CC1	-4.8	-0.1	-6.2	-1.4	i	-16.3	.
O=C1C=C(NCc2ccc(Cl)c(Cl)c2)CC1	-2.6	70.3*	-0.5	3.4	i	-2.3	>50
Cc1ccc(Nc2nc(C)c(CCC(C)C)c(=O)[nH]2)cc1	6.8	23.9	-1.3	3.9	i	15.5	.
Cc1nc2c(C(=O)NCc3ccco3)cnn2c(C)c1Cc1ccc(F)cc1Cl	-16.8	16.3	-4.9	3.1	.	13.7	.
CC(C)(C)N1C(=O)Cc2c1nc(N)c1c(N)nc(N3CCCCC3CO)c(C#N)c21 (stereo not drawn)	-0.2	53.4*	-4.7	10.6	i	80.1*	>50
Cc1ccc(-n2c(CNc3ccc(F)cc3)nnc2SCC(=O)NCc2ccco2)cc1	-22.6	22.7	-1.4	11.4	i	10.2	.
CCCCn1c(NC(C)=O)c(C#N)c2nc3ccccc3nc21	6.1	-3.9	-13.8	-8.6	i	25.9	.
